We go through 48 sequences from the EternaBench riboswitch data.

The subject of the data set is MS2 coat protein. Briefly: apparent Kd, MS2 coat protein; higher = weaker binding; RNA-MaP array; FMN 200 µM where present. In a few lines:
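On Illumina sequencing-chip clusters, designs were transcribed by stalled E. coli RNA polymerase and titrated with SNAP-549-labelled MS2 coat protein (0.7 or 1.5 nM, doubling to 3 µM), without and then with constant ligand, in 100 mM Tris-HCl pH 7.5, 80 mM KCl, 4 mM MgCl2, BSA, DTT, yeast tRNA and Tween-20. Apparent Kd is the median of filtered per-cluster curve fits to green signal normalised to red-channel RNA signal and control-cluster median Fmax.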

The mark [1] stands for this setting: designed as: ON switch for flavin mononucleotide, no ligand.
[2] abbreviates: ligand present: flavin mononucleotide, designed as: ON switch for flavin mononucleotide.
[3] abbreviates: designed as: OFF switch for flavin mononucleotide, no ligand.
Setting [4] is: ligand present: flavin mononucleotide, designed as: OFF switch for flavin mononucleotide.

For “AGAUUUGUACAUGAGGAUCACCCAUGUUAAUAGGUGGUUGUCAGAAGGCAUUAAUAGAGAUUUAAUGAGGAUAUGAAUUUACAA”, the “apparent Kd” value runs as follows: under setting [1], 1420 nM; under setting [2], 1040 nM.
In the case of “CGAUGACAUAGUCAUCCGUAACGGACAUGAGGAUCACCCAUGUAGGAUAUGCUACUCAACGAGUAGCAGAAGGACAUGAGUCUU”, the “apparent Kd” value was determined as 38.3 nM under setting [3] and 347 nM under setting [4].
As to “GUCAGCUCGUGAGGAUAUACAACACUGCUUCGGCAGUGUAUUAAGCUCACAUGAGGAUCACCCAUGUAGAAGGCACGAGCUGAU”, the “apparent Kd” value is, setting by setting: under setting [3], 5.37 nM; under setting [4], 11.2 nM.
For “CAAGGCGGUGAAGGAUAUACACGGGCGUUGCCAAACAUGAGGAUCACCCAUGUAGAAGGUCACCCUGAGAAGGCUUUAUGCCUA”, in that order: 411 nM and 42.2 nM.
For “GAACAGGGAGGAUAUACAGAUCCUCGUGCCUGCGGACCAAGACAUGAGGAUCACCCAUGUAGAAGGCCCGAAAA”, in that order: 15.3 nM and 10.5 nM.
For “GCGUAAGUCACAGGAUAUCCAACAUGAGGAUCACCCAUGUAAAAGUGCCGCACUAGAAUGCGACUGGAGAAGGGUGAUUCGUCG”, the “apparent Kd” value under setting [1] turned out to be 50.3 nM and the “apparent Kd” value under setting [2] stood at 27.5 nM.
On the same counts, the results for “UAGUGAUUGCAAGGAUAUGCUAGUUUUUAUUUGUGUUUGAUAUCUAACAUGAGGAUCACCCAUGUGCAGAAGGUGCUUGAUUUG” are 87.8 nM and 107 nM.
As for “AAAAAAAAAGUAGAGGAUAUCCGAGUGGUAACAUGAGGAUCACCCAUGUGAAGAAAGGAAGAUGAGGAGAAGGCUACAAAAAAAAA”, the “apparent Kd” value by setting is: under setting [1], 47.5 nM; under setting [2], 21.9 nM.
Turning to “AGUUUUGUACAUGAGGAUCACCCAUGUUAAUAUGUGGUAGUCAGAAGGCAUUGUUAGUGUUUAUAUGAGGAUAUGAUUAGGCAG”, the “apparent Kd” value is, setting by setting: under setting [1], 46.6 nM; under setting [2], 24.6 nM.
On to “GUUAGACAUGAGGAUCACCCAUGUGAGGAUAUGAUGCGAUCGUGAUGAAAUGAUCGCAUCAGAAGGCACAUAUG”, for which the “apparent Kd” value runs as follows: under setting [3], 153 nM; under setting [4], 423 nM.
For “CAGCGAAAGCUGAAUCUGUAGAGAGAGGAUAUACGUCAUAAGGUGCAUACAUGAGGAUCACCCAUGUAGAAGGCUCUCUACAGU”, in that order: 25.3 nM and 603 nM.
For the sequence “UUACUUGUGCAGAAGGGCAUUGAUUUAGGUUUUUAGGUUGAUCAGAUAUGCAGGAUAUGCUAUACAUGAGGAUCACCCAUGUUC”, the “apparent Kd” value is, setting by setting: under setting [1], 112 nM; under setting [2], 8.99 nM.
For the sequence “GCUUGAGCAGGAUAUACAUGAGGAUCACCCAUGUUGAGCUUGAGGAUCUUCGAGUUCGGUAGAAGGGUUCGAGU”, the “apparent Kd” value reads like this: under setting [3], 22.1 nM; under setting [4], 59.5 nM.
With “CGAAGUCCGUAGAAGGGUGACAUGAGGAUCACCCAUGUGCGAGCGGAGGGAGUCAUCGGCUCGCCACAGGAUAUACGGAGCACG”, the “apparent Kd” value reads like this: under setting [1], 58.1 nM; under setting [2], 49.2 nM.
Regarding “CCAGAUAUGUGAGGAUAUAGAGUGGAAUACACUCUAGAAGGUAUGUGAAAACAUGAGGAUCACCCAUGUGAUUGAUUAUCUGGA”, the “apparent Kd” value stood at 28.2 nM under setting [1] and 27.3 nM under setting [2].
Turning to “CGCUGUCAUGCAGGAUAUGCAUUGGAUUACAAUGCAGAAGGGCGAUUACAUGAGGAUCACCCAUGUGUAGACAGUGAACAAGAG”, the “apparent Kd” value under setting [1] came to 124 nM and the “apparent Kd” value under setting [2] stood at 11.4 nM.
In the case of “UUACUAUUACAGAAGGUUUAAUAAUAUAUAAAAGAAGGAUAUGUAACAUGAGGAUCACCCAUGUUUCACCCACAUGAGGAUCAU”, the “apparent Kd” value by setting is: under setting [3], 10.8 nM; under setting [4], 10.4 nM.
On the same counts, the results for “UGAUAGGACAGAGGAUAUACAGAUAGGAUCUACUAUCAAACAAUCCUCACAUGAGGAUCACCCAUGUAGAAGGCUGUCCUAUCU” are 106 nM and 888 nM.
On the same counts, the results for “CCUAUACAUGAGGAUCACCCAUGUCAGGAUAUAGAAAGCCGCGGAAUAGGACACGGCACUAGAAGGGACUGGCU” are 29.7 nM and 36.1 nM.
Turning to “GGGCGACAUGAGGAUCACCCAUGUAACCAAAACGAAGGAUAUGGGCCUGAACGUCCAGGACUAGAAGGUCGGAAAC”, the “apparent Kd” value by setting is: under setting [1], 22 nM; under setting [2], 18 nM.
Turning to “GGUGGACAUGAGGAUCACCCAUGUGAGGAUAUCGGCUGGUACGUGUUGGCUGGCAUCUCGAGAAGGCACAUCGU”, the “apparent Kd” value by setting is: under setting [3], 56.2 nM; under setting [4], 135 nM.
On to “ACUCUACAUGAGGAUCACCCAUGUCGAGCCCAUCAAGGAUAUGGGUCUUGAUCGCGGGUGCCAGAAGGUGAUGGUU”, for which the “apparent Kd” value under setting [1] amounted to 43.9 nM and the “apparent Kd” value under setting [2] is 47.1 nM.
“AACAUGUCAGGAUAUGACUAAGGUGCUCGGUUGAGCCCUUAUCAGAAGGGACAUGAGGAUCACCCAUGUUCCGA”: the “apparent Kd” value by setting is: under setting [3], 17.8 nM; under setting [4], 21.1 nM.
On the same counts, the results for “GUCAGCUCGUGAGGAUAUACAACACUGCUUCGGCCGUGUAUUAAGAUCACAUGAGGAUCACCCAUGUAGAAGGCACGAGCUGAU” are 13.6 nM and 228 nM.
“AAUAAACACACAGGAUAUAGCAUCGUCGUUGCGAACUUAGCGACGUCGAUGCUAGAAGGGUGAAAACAUGAGGAUCACCCAUGU”: the “apparent Kd” value is, setting by setting: under setting [1], 80.9 nM; under setting [2], 20.1 nM.
As for “GAGGCCCAGGAAGGUAGAAUGAGCAGAAGGCAACGAAGCGUGAUCGACAUGAGGAUCACCCAUGUUGAGGAUAUGCGCCUCCAC”, the “apparent Kd” value is, setting by setting: under setting [3], 63.1 nM; under setting [4], 178 nM.
For “CCGGCUUAGGAGGAUAUAGGAGUCGAUAGACACCUAGAAGGCCUAACAUGAGGAUCACCCAUGUGUCCUACCGG”, in that order: 17.8 nM and 61.5 nM.
For “UUGUUGUGUGUAGGAUAUGCGUGUUAUUAUUAUGCAGAAGGACAUGAGGAUCACCCAUGUGUAUUGUUAUUAUAUAUUAUAUAU”, in that order: 21.4 nM and 22.5 nM.
On the same counts, the results for “CCACGGUAUGUAGGAUAUGCAUAGCAUUGCUAUGCAGAAGGACAUGAGGAUCACCCAUGUAUGUAUUCCAUACUAAUCCCGUGG” are 5.5 nM and 5.69 nM.
Consider “GCUGUAAGAGGAUAUACAUGGUAUUGACUGGCACCGGUUAGACAUGAGGAUCACCCAUGUAGAAGGCUUGUAUG”, for which the “apparent Kd” value runs as follows: under setting [3], 86.3 nM; under setting [4], 248 nM.
In the case of “ACAUACUUUCGAGGAUAUCGGUGAUAAUUUUUACGAGAAGGCGAUAAAAGAUAUAAUCUUAUAGACAUGAGGAUCACCCAUGUA”, the “apparent Kd” value runs as follows: under setting [1], 30.5 nM; under setting [2], 26.4 nM.
Take “CCGAAUAAGCAGGAUAUCGUAUCGGAAACGAUACGAGAAGGGCUAACAUGAGGAUCACCCAUGUUCCUUAACGG”: the “apparent Kd” value came out at 22.1 nM under setting [3] and 23.5 nM under setting [4].
On to “UCAUACAUUCGAGGAUAUCGGUGAUAACUCUAACGAGAAGGCGAUUUAAAACAUAAUGCUGUAGACAUGAGGAUCACCCAUGUA”, for which the “apparent Kd” value was 416 nM under setting [1] and 146 nM under setting [2].
As to “AAAUUGCUAGAGGAUAUCGGAUAGGAUCUAUUGCGAGAAGGUUGGACAUGAGGAUCACCCAUGUUCUGUUGGGA”, the “apparent Kd” value was found to be 25.8 nM under setting [3] and 25.8 nM under setting [4].
For “AACCGCGACCGGCCUGGCACGUCGAGAAGGGUACGUGACCUGCUUUACAUGAGGAUCACCCAUGUACAGGAUAUCGAAUAGCCG”, the “apparent Kd” value was found to be 5.97 nM under setting [3] and 8.4 nM under setting [4].
On the same counts, the results for “AUAUUUAUUUAGAAGGACAUGAGGAUCACCCAUGUCGCUGGGCGCGGGAAACCGUGCCCGGCCAUGUAGGAUAUAGAUAGAUAU” are 8.78 nM and 9.88 nM.
On the same counts, the results for “ACGGCUAACCCAGUUUGAAUCUCAAGAAGGGUACACUGGGCAAGGUACAUGAGGAUCACCCAUGUACAGGAUAUUGAGAUGAGA” are 48.4 nM and 74 nM.
For the sequence “AUUGUUCGAGAGAAGGGAACAUGAGGAUCACCCAUGUUACCUCACCCGGUGACGGAACUCCAAGUUCAGGAUAUCUCGAGCGAU”, the “apparent Kd” value turned out to be 7.64 nM under setting [3] and 16 nM under setting [4].
As to “AGUCGGAGCAGAGGAUAUACAUGAGGAUCACCCAUGUAAUAAAGUGAAGCCUGGAAACAGGCAAUGUAGAAGGCUGCUCCGACA”, the “apparent Kd” value is, setting by setting: under setting [3], 28.1 nM; under setting [4], 232 nM.
Consider “GCGUAACAUGAGGAUCACCCAUGUGCCCGAGAAUUCGGGCCGAGAAGGGUGACCGGUCGUUUGGCACAGGAUAUCGACGUUGUG”, for which the “apparent Kd” value came to 31.5 nM under setting [1] and 12.7 nM under setting [2].
With “AUCAGCUCGUCAGGAUAUACGUCACUGCGUCAGCAGUGUGGUAAGAUCACAUGAGGAUCACCCAUGUAGAAGGGACGAGUUGAU”, the “apparent Kd” value by setting is: under setting [3], 13.6 nM; under setting [4], 310 nM.
Turning to “CGAAACAACACAACGAAGCAGGUACCAGAAGGGACGGCGUCACAUGAGGAUCACCCAUGUUGCAGUCAGGAUAUGGGCCAUCCU”, the “apparent Kd” value stood at 33.1 nM under setting [1] and 6.95 nM under setting [2].
Take “UGGUACUAGGGAGGAUAUGGGAAGAUACAUGAGGAUCACCCAUGUUUAAGAAUGCCGAGAGGCAACUAGAAGGCCCUUGUACCU”: the “apparent Kd” value under setting [1] was determined as 444 nM and the “apparent Kd” value under setting [2] was determined as 19.3 nM.
In the case of “GGAUCGAAUGUGAGGAUAUGCAGGUCCUUGGAUCUGCAGAAGGCACAUGAGGAUCACCCAUGUGACCAAGAUCC”, the “apparent Kd” value was found to be 50 nM under setting [3] and 548 nM under setting [4].
“UUUAGUUUAGGAUAUGUAGACGUUAACAUGAGGAUCACCCAUGUAGAUCCUGAAUUGGCUACAGAAGGAAGCAUUU”: the “apparent Kd” value by setting is: under setting [3], 285 nM; under setting [4], 531 nM.
For “CCCUAGGGAGGAUAUCCAAUAUAUGACAUGAGGAUCACCCAUGUUUCCACUCGUACCUCCGGAGAAGGCCCAUCCC”, in that order: 26.3 nM and 24.5 nM.
For “GUGUACAGAGGAUAUAUAUGAGCAUGGAAACAUGCAAGAUCACAUGAGGAUCACCCAUGUAGAAGGCUGUACAC”, in that order: 88.4 nM and 541 nM.
On the same counts, the results for “UGGUGUGAGCUAUCACAUGACUGGGAGGAUAUGACAUGAGGAUCACCCAUGUGGGAUCUAAAUUGUCAGAAGGCUCGAUCUGGG” are 750 nM and 208 nM.

The term apparent Kd denotes a dissociation constant that holds for the conditions of the assay.
